According to ChEMBL document CHEMBL5724801, “EUbOPEN Chemogenomics Library - Multiplex” (2024):
Several values for one entry are separate records, joined by “and”; a condition that tells them apart may be missing. Equal values may be shown once.

Legend:
[1] = tested on: HEK-293T; assay: Multiplex assay against HEK293T; format: toxicity, cell-based; details: human
Summary of the method: (§1)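 Live cells were stained at seeding with Hoechst33342, BioTracker Green Microtubule Cytoskeleton Dye, MitoTracker Red and Annexin V Alexa Fluor 680. Following compound addition, they were imaged on a CQ1 microscope at 37°C and 5% CO2 and gated by CellPathfinder machine learning into Hoechst high-intensity objects or normal cells, with normal cells split into healthy, pyknosed or fragmented nuclei and pyknosed cells into mitotic or apoptotic. Tubulin, mitochondrial-mass and membrane-permeability phenotypes are per cents of healthy-nucleus cells.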

[2] = tested on: U2OS; assay: Multiplex assay against U2OS; format: toxicity, cell-based; details: human; summary of the method: as §1
[3] = 24 h, 10 µM, compound concentration 10 uM
[4] = 48 h, 1 µM, compound concentration 1 uM
[5] = 48 h, 10 µM, compound concentration 10 uM
[6] = 12 h, 1 µM, compound concentration 1 uM
[7] = 12 h, 10 µM, compound concentration 10 uM
[8] = 24 h, 1 µM, compound concentration 1 uM

## Cc1ccc(/C(=C\CN2CCCC2)c2ccccn2)cc1 [TRIPROLIDINE]
[1]; [3]
  Population Apoptotic (%): 36% and 27%
  Population Fragmented Nuclei (%): 8% and 9%
  Population Healthy Nuclei (%): 78% and 80%
  Population Hoechst High Intensity Objects (%): 9% and 4%
  Population Membrane Permeable-Phenotype (%): 0%
  Population Mitochondria Different-Phenotype (%): 55% and 54%
  Population Mitotic Cells (%): 63% and 72%
  Population Normal (%): 90% and 95%
  Population Pyknosed Nuclei (%): 13% and 10%
  Population Tubulin-Different-Phenotype (%): 43% and 26%
  Total Cell Count: 490 and 464
[1]; [4]
  Population Apoptotic (%): 16% and 37%
  Population Fragmented Nuclei (%): 14% and 10%
  Population Healthy Nuclei (%): 79% and 84%
  Population Hoechst High Intensity Objects (%): 1% and 3%
  Population Membrane Permeable-Phenotype (%): 2% and 1%
  Population Mitochondria Different-Phenotype (%): 17% and 13%
  Population Mitotic Cells (%): 83% and 62%
  Population Normal (%): 98% and 96%
  Population Pyknosed Nuclei (%): 6% and 4%
  Population Tubulin-Different-Phenotype (%): 11% and 6%
  Total Cell Count: 950 and 837
[1]; [5]
  Population Apoptotic (%): 43% and 33%
  Population Fragmented Nuclei (%): 16% and 13%
  Population Healthy Nuclei (%): 74% and 78%
  Population Hoechst High Intensity Objects (%): 6% and 4%
  Population Membrane Permeable-Phenotype (%): 0% and 1%
  Population Mitochondria Different-Phenotype (%): 46% and 43%
  Population Mitotic Cells (%): 56% and 66%
  Population Normal (%): 93% and 95%
  Population Pyknosed Nuclei (%): 9% and 7%
  Population Tubulin-Different-Phenotype (%): 29% and 25%
  Total Cell Count: 674 and 644
[2]; [6]
  Population Apoptotic (%): 85%
  Population Fragmented Nuclei (%): 29% and 18%
  Population Healthy Nuclei (%): 61% and 70%
  Population Hoechst High Intensity Objects (%): 2% and 3%
  Population Membrane Permeable-Phenotype (%): 4% and 6%
  Population Mitochondria Different-Phenotype (%): 2% and 1%
  Population Mitotic Cells (%): 15% and 14%
  Population Normal (%): 97% and 96%
  Population Pyknosed Nuclei (%): 8% and 11%
  Population Tubulin-Different-Phenotype (%): 1% and 5%
  Total Cell Count: 244 and 126
[2]; [7]
  Population Apoptotic (%): 87% and 75%
  Population Fragmented Nuclei (%): 25% and 15%
  Population Healthy Nuclei (%): 64% and 77%
  Population Hoechst High Intensity Objects (%): 3% and 0%
  Population Membrane Permeable-Phenotype (%): 29% and 14%
  Population Mitochondria Different-Phenotype (%): 23% and 18%
  Population Mitotic Cells (%): 12% and 25%
  Population Normal (%): 96% and 99%
  Population Pyknosed Nuclei (%): 9% and 7%
  Population Tubulin-Different-Phenotype (%): 24% and 15%
  Total Cell Count: 264 and 114
[2]; [8]
  Population Apoptotic (%): 89% and 81%
  Population Fragmented Nuclei (%): 23% and 20%
  Population Healthy Nuclei (%): 66% and 68%
  Population Hoechst High Intensity Objects (%): 1% and 4%
  Population Membrane Permeable-Phenotype (%): 4% and 9%
  Population Mitochondria Different-Phenotype (%): 3% and 6%
  Population Mitotic Cells (%): 10% and 18%
  Population Normal (%): 98% and 96%
  Population Pyknosed Nuclei (%): 9% and 11%
  Population Tubulin-Different-Phenotype (%): 2% and 5%
  Total Cell Count: 297 and 150
[2]; [3]
  Population Apoptotic (%): 75% and 78%
  Population Fragmented Nuclei (%): 27% and 19%
  Population Healthy Nuclei (%): 62% and 70%
  Population Hoechst High Intensity Objects (%): 2% and 1%
  Population Membrane Permeable-Phenotype (%): 12% and 11%
  Population Mitochondria Different-Phenotype (%): 15% and 13%
  Population Mitotic Cells (%): 24% and 21%
  Population Normal (%): 97% and 98%
  Population Pyknosed Nuclei (%): 10% and 9%
  Population Tubulin-Different-Phenotype (%): 8% and 6%
  Total Cell Count: 320 and 149
[2]; [4]
  Population Apoptotic (%): 86% and 76%
  Population Fragmented Nuclei (%): 17%
  Population Healthy Nuclei (%): 73% and 75%
  Population Hoechst High Intensity Objects (%): 2% and 3%
  Population Membrane Permeable-Phenotype (%): 3% and 5%
  Population Mitochondria Different-Phenotype (%): 3%
  Population Mitotic Cells (%): 13% and 23%
  Population Normal (%): 97% and 96%
  Population Pyknosed Nuclei (%): 9% and 6%
  Population Tubulin-Different-Phenotype (%): 3% and 4%
  Total Cell Count: 398 and 209
[2]; [5]
  Population Apoptotic (%): 86% and 89%
  Population Fragmented Nuclei (%): 24% and 15%
  Population Healthy Nuclei (%): 65% and 74%
  Population Hoechst High Intensity Objects (%): 2% and 4%
  Population Membrane Permeable-Phenotype (%): 11% and 9%
  Population Mitochondria Different-Phenotype (%): 8%
  Population Mitotic Cells (%): 13% and 10%
  Population Normal (%): 97% and 95%
  Population Pyknosed Nuclei (%): 9%
  Population Tubulin-Different-Phenotype (%): 7% and 6%
  Total Cell Count: 453 and 203
